# Bioassay records from PubChem.
# Env fusion inh: inhibitors of HIV-1 Env-driven cell-cell fusion, primary screen, HeLa-JRFL effector, CEM21 target cells, luciferase; inhibition, % at 12.3 µM; 360,000 compounds, 1.1% hits;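 active = mean replicate inhibition score of at least 50 and every replicate individually at or above 50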;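 also: 0% = plate neutral controls and 100% = maraviroc near 300 nM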
# PGC1a acetyl inh: inhibitors of PGC1a acetylation signal, primary screen, cell-based, U2OS, AlphaScreen, inhibitor mode; AlphaScreen anti-acetyl-lysine; with virally co-expressed GCN5 acetyltransferase; inhibition, % at 15.6 µM; 350,000 compounds, 0.17% hits; AID 651687, 2012;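 active = every replicate shows inhibition of at least 40%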;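 also: 0% = neutral control wells and 100% = positive control wells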
# ERAP1 inh: human ERAP1 aminopeptidase inhibitors, primary screen, biochemical, single point, plate reader; recombinant ERAP1, Leu-AMC fluorescence, 60 min; inhibition, % at 10.7 µM; 340,000 compounds, 0.15% hits;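 active = mean replicate inhibition of at least 30%, or all replicates individually reaching that 30% level; inactive = mean below 30% and not every replicate reaching it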;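 also: 0% = neutral control wells and 100% = L-leucinethiol positive control wells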
# Cneo AK release: Cryptococcus neoformans cell lysis inducers, primary screen, AK release luminescence, single concentration | C. neoformans lysis, adenylate kinase release luminescence, 4 h; normalised: neutral wells 0, clomiphene wells 100 | lysis activity, % at 15 µM | 360,000 compounds, 0.2% hits | AID 651654, 2012;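 active = mean lysis activity across replicates of at least 80%, whatever share of replicates individually reach that level; inactive = mean lysis activity below 80%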
#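 read-out = cell lysis signal | test system = log-phase Cryptococcus neoformans yeast cells | input = cells at 5 × 10^6 per mL | medium = fresh YPD growth medium | signal = luminescent adenylate kinase detection reagent | timing = 4 h at 37 °C static, read 1 h later | dosing = single dose | controls = Clomiphene as positive lysis control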
# FGF22 binding: binders of human FGF22 protein, primary screen, FGF22 synaptogenesis inhibitor project, biophysical, thermal shift, single point. activity (Tm shift, normalised), % at 9.99 µM. Fibroblast growth factor 22 (Homo sapiens), Q9HCT0. 340,000 compounds, 1.5% hits. recombinant FGF22 thermal shift, SYPRO orange fluorescence; percent of sucrose octasulfate shift, DMSO zero;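 active = mean Tm shift, scaled 0 neutral to 100 positive control, at about 1.3% or above, every replicate too, limit read from the data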
# Target sequence (Q9HCT0 whole entry, looked up): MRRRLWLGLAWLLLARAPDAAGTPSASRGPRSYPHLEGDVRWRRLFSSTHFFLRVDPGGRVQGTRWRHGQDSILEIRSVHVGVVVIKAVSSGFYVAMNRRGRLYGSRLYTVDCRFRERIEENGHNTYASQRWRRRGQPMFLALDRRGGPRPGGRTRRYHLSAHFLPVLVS
# Ecoli rRNA inh: reduced GFP signal of wild-type E. coli, primary screen, bacterial rRNA inhibitor project, GFP/RFP fluorescence, OD600, single point. E. coli WT GFP vs humanized-ribosome RFP mutants, 24 h; hits give low values; DMSO median 0, no signal -100. GFP signal change (wild-type ribosome), % (concentration not given with the values). 350,000 compounds, 1.6% hits. AID 720706, 2013;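 active = significant combined selectivity score with lowered wild-type GFP, culture density cut under 30%, mutant RFP and density less affected; inactive = any of these conditions unmet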
# * = called active by the depositor; x = no result given; [ ] = remark or other dose. Compounds with a hit are over-represented: about 3.5% of the library has one in this group of screens.
SMILES,Env fusion inh,PGC1a acetyl inh,ERAP1 inh,Cneo AK release,FGF22 binding,Ecoli rRNA inh
C/C(=N\OCc1ccc(C#N)cc1)c1ccc(S(=O)(=O)N(C)C)cc1,-6.2,x,-0.7,-0.5,-0.2,-17.2
O=C(Cc1cccc2ccccc12)NCC(=O)N1CCN(Cc2cccc(C(F)(F)F)c2)CC1,x,4.2,0.4,-0.9,-0.4,6.1
CCN1CCN(c2ccc(S(=O)(=O)N3CCCCC3)cc2NC(=O)Cc2c(F)cccc2Cl)CC1,-1.6,x,-0.5,11.1,0.0,5.3
CC(=O)Nc1ccc(C(=O)OCC(=O)NC(=O)NCc2ccccc2)cc1,71.3*,-3.0,-5.9,0.4,0.0,-4.6
CC(C)NC(=O)N(C)C[C@H]1Oc2c(NS(=O)(=O)c3ccc(Cl)cc3)cccc2C(=O)N([C@@H](C)CO)C[C@@H]1C,19.8[16.7 µM],-6.7,4.7,104.7*,0.0,-3.5
NC(=O)c1c(NC(=O)c2ccc([N+](=O)[O-])o2)sc2c1CCCC2,-0.3,-0.7,4.2,-0.5,0.3,-2.4
Cc1nccn1Cc1cccc2ccccc12,x,-4.2,-1.6,12.2,0.0,8.4
Cc1cccc(N2CCN(C(=O)c3ccc4nc[nH]c4c3)CC2)c1C,7.9,x,-7.6,5.4,0.1,-17.4
COc1ccc(C2CC(=O)N(CC(=O)NCC3CCCO3)c3ccccc3S2)cc1OC (stereo unspecified),9.1,x,-3.0,-1.6,0.3,9.6
O=C(OCC(=O)N1CCC(Cc2ccccc2)CC1)c1ccccc1,7.9,x,4.6,x,0.2,0.1
COc1ccc(-c2nc(C(=O)O)cs2)cc1OC,8.7,-5.2,1.5,x,0.1,3.4
COCCCN(C(=S)Nc1cc(Cl)cc(Cl)c1)C(C)c1ccccn1 (stereo unspecified),7.7,2.1,-1.3,-0.8,0.1,-39.3*
Nc1ncnc2c(C3OC(CO)C(O)C3O)c[nH]c12 (stereo unspecified),95.3*,x,-7.6,x,x,20.1
Cc1noc(C)c1COc1cccc(C(=O)Oc2ccc3c(c2)OCO3)c1,x,6.1,-0.1,1.4,x,-35.2*
Cc1ccc2[nH]c(=O)c(CN(CCc3ccccc3)C(c3nnnn3Cc3ccco3)C(C)C)cc2c1 (stereo unspecified),72.0*,-8.8,x,-1.3,0.3,5.6
CC(C)C(=O)NC(c1cccc([N+](=O)[O-])c1)c1c(O)ccc2ccccc12 (stereo unspecified),-11.7,-1.6,9.7,x,0.5,11.8
O=C(C1=CC=CN2CCS(=O)(=O)N=C12)N1CCN(c2cccc(Cl)c2)CC1,x,1.6,-3.1,0.4,-0.4,4.0
COc1ccc(C(=O)/C(=C\c2ccco2)N2C=CC=CC2=C(C#N)C#N)cc1,x,71.3*,x,-1.2,x,x
CC(NC(=O)CCn1ccc2cc(S(=O)(=O)N3CCCC3)ccc21)c1ccccc1 (stereo unspecified),56.6*,-20.1,3.1,-1.7,0.0,1.5
COc1ccc(C)cc1NC(=O)Cc1c(C(=O)O)n(C)c2ccccc12,2.3,3.7,2.3,5.3,1.0,-4.0
CN1C(=O)c2cc(NS(C)(=O)=O)ccc2OC[C@@H]2O[C@@H](CC(=O)O)CC[C@H]21,x,5.7,-3.2,83.1*,-0.2,-0.5
O=C(/C=C/C(=O)N1CCc2ccccc2C1)N1CCc2ccccc2C1,-10.7,x,-0.6,x,0.0,-21.9*
CN1c2ccc(-c3ccc(F)cc3)cc2[C@@H]2[C@@H](CCN2C(=O)C2CCOCC2)[C@@H]1CO,x,1.9,-2.1,81.1*,-0.6,-5.7
CCCC#Cc1ccc([C@@H]2[C@H]3CN(S(=O)(=O)Cc4ccccc4)CCCCN3[C@H]2CO)cc1,x,-13.8,-1.0,15.7,0.2,-7.2
